Screening results: PubChem BioAssay, The Scripps Research Institute Molecular Screening Center
CHO parental Ca = counter-screen for OX1R antagonists: effect in parental CHO cells; parental CHO-K1, ATP-induced calcium, Fluo-8 fluorescence; inhibition, % at 5.6 µM; 330,000 tested, 0.63% active;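 active = inhibition above that plate's mean sample inhibition plus 3 SD, cut at about 26% in these data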;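 note: 0% = ATP-challenged DMSO wells and 100% = DMSO wells without ATP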
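Measured by: calcium-sensitive Fluo-8 fluorescence / Test system: CHO parental line / Controls: ATP-challenged DMSO wells low, unchallenged DMSO wells high / Measure: % inhibition / Compound: single nominal dose of 5.6 µM per compound / Replicates: single well per compound, no replicates / Reagent: ATP as calcium-mobilizing challenge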
OX1R antag-1 = blocks the human orexin 1 receptor; O43613; CHO/OX1R cells, Fluo-8 calcium fluorescence, orexin A; inhibition, % at 5 µM; 330,000 tested, 0.43% active;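 active = inhibition above its plate's threshold, mean inhibition of all tested compounds on the plate plus 3 SD, cut at about 37% in these data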;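 note: 0% = orexin A challenge wells and 100% = SB-334867-A antagonist wells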
Target sequence (O43613 whole entry, looked up): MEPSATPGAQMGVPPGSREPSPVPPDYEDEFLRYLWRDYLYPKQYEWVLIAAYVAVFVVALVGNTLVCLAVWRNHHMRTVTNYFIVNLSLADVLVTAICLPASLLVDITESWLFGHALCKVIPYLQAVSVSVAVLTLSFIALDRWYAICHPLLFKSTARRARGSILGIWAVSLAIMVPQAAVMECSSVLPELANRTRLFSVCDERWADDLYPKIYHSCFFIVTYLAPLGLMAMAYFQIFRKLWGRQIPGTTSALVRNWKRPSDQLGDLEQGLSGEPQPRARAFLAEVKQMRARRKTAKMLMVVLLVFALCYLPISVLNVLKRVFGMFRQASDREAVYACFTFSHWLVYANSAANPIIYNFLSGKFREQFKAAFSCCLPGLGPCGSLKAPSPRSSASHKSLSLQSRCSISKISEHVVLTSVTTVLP
OX1R antag-2 = OX1R (human) antagonism | OX1R-expressing cells, FRET antagonist read-out | AID 485270 | O43613 | 330,000 tested, 1.8% active | inhibition, % at 6.6 µM; in the data active = inhibition mostly above about 38%, no sharp cut-off; inactive = mostly below about 40%;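 note: 0% = agonist challenge alone and 100% = reference antagonist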
TAAR1 agonist = agonists of human TAAR1. CHO RD-HGA16 TAAR1, Fluo-8 calcium fluorescence; vehicle wells 0%, saturating PEA agonist 100%. Q96RJ0. activation, % at 3 µM. 360,000 tested, 0.99% active. AID 624467;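 active = activation above the mean activation of all test compounds in the run plus 3 SD, cut at about 38% in these data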
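Assay system: CHO-derived RD-HGA16 cells with stable Gα16 and human TAAR1; timing: 17-24 h seeding, 75 min 37 °C dye, 30 min RT; read-out: % activation from peak over basal fluorescence ratio, DMSO-to-PEA scaled; measured by: kinetic Fluo-8 calcium fluorescence; benchmarks: low control DMSO, high control PEA (EC100); doses: 3 µM single concentration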
TAAR1 antagonist = human TAAR1 antagonism; Q96RJ0; CHO RD-HGA16 TAAR1, Fluo-8 calcium fluorescence, antagonist; AID 624466; 360,000 tested, 1.5% active; inhibition, % at 3 µM;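 active = inhibition above a per-plate cutoff, the mean inhibition of test compounds on that plate plus 3 SD, cut at about 49% in these data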;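 note: 0% = DMSO plus EC80 beta-PEA response and 100% = DMSO alone without agonist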
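Test system: RD-HGA16 CHO cells with stable hTAAR1 and Gα16 / Probe or stimulus: EC80 β-phenethylamine stimulus / Times: seeding 17-24 h prior, 75-min 37 °C, 30-min RT dye loading / Detection: Fluo-8 calcium-sensitive fluorescence / Read-out basis: % inhibition scaled between DMSO and EC80 PEA controls / Repeats: singlicate, one well per test compound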
GPR7 antagonist = antagonists of human GPR7 (neuropeptides B/W receptor 1) | GPR7-expressing cells, fluorescence antagonist assay | inhibition, % at 4.4 µM | 290,000 tested, 1.1% active; in the data active = inhibition above about 16%, passing the limit was not always enough;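 note: cells stimulated with the agonist NPW; 0% = agonist with vehicle and 100% = vehicle without agonist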
Target sequence (P48145 whole entry, looked up): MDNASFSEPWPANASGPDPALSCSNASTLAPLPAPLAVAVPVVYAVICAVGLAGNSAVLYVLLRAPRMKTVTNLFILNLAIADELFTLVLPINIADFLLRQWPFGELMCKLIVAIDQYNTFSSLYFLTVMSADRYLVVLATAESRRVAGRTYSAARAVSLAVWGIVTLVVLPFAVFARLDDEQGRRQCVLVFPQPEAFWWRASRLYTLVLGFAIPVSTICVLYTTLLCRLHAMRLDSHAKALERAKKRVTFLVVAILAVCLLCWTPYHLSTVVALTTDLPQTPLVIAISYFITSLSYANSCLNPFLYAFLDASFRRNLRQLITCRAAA
* hit, by the source's call; x = no result shown. The list is not random: actives were taken first. Their share in the collection is about 4.6%.

SMILES	CHO parental Ca	OX1R antag-1	OX1R antag-2	TAAR1 agonist	TAAR1 antagonist	GPR7 antagonist
CC(=O)c1cccc(NC(=O)c2cccc3c(-c4cnn(C)c4)coc23)c1	x	x	x	14.4	55.3*	x
O=C(Nc1ccc([N+](=O)[O-])cc1)Nc1nc(-c2ccc(Cl)s2)cs1	57.2*	27.7	27.6	10.6	3.3	-6.6
O=C(COC(=O)CSc1ccccc1)NC1CCS(=O)(=O)C1 (stereo unspecified)	x	x	x	0.9	4.4	x
Cc1nc(N2CCC(C)CC2)c2c(C)c(C(=O)Nc3ccc(C(F)(F)F)cc3)sc2n1	-6.3	-19.9	10.3	1.0	3.0	-7.8
CC(C)C(OC(=O)C1=Cc2ccccc2OC1)C(=O)NCC1CCCO1 (stereo unspecified)	x	x	x	4.9	5.8	x
COc1ccc(C2NC(=S)N(Cc3ccc(Cl)cc3)C(C)=C2C(C)=O)cc1 (stereo unspecified)	x	x	x	-0.6	2.8	x
Cc1ccc(NS(=O)(=O)c2ccc(OCC(=O)NCc3ccco3)cc2)cc1	-7.5	-13.4	7.0	40.3*	22.0	4.4
CC(C)(C)c1ccc(NC(=O)COc2ccc(-n3ccnc3)cc2)cc1	44.1*	62.0*	37.7	21.7	56.9*	2.3
CCCCn1nnc(NC(=O)c2ccc([N+](=O)[O-])cc2Cl)n1	-2.9	-15.0	64.2*	4.7	-28.1	-1.0
CSc1n[nH]c(-c2cccs2)n1	x	x	x	-0.8	3.8	x
[O-][n+]1cccc2c(Br)cc(Br)c(O)c21	29.8*	12.6	44.5	6.2	3.8	-9.4
Cn1cc(C(=O)N/N=C/c2cccc([N+](=O)[O-])c2)c2ccccc21	-17.2	8.9	43.2*	0.8	9.6	-5.5
CCc1nc(SCC(=O)c2ccc3c(c2)OCCO3)c2ccccc2n1	-27.2	4.9	57.7*	12.5	31.9	-4.0
CCn1c(SCC(=O)Nc2nc(C)c(C)s2)nc2cccnc21	-23.3	3.0	74.6*	5.0	9.4	-15.8
Cn1c(=O)c2c(nc(NCc3ccco3)n2C/C=C/c2ccccc2)n(C)c1=O	38.7*	46.9*	66.2	21.3	35.5	x
CCn1c(C)nc2cc(C(N)=O)ccc21	-7.8	-10.7	7.6	3.6	5.8	-6.7
Cc1ccc(CNC(=O)CSc2ccc(-c3cccs3)nn2)cc1	-21.6	-0.1	50.7*	-2.2	10.2	-9.9
CC(=O)c1ccc(S(=O)(=O)N2CCN(C(=O)c3ccc(COc4ccccc4)o3)CC2)cc1	x	x	x	7.7	42.2	x
COC(=O)c1cc2c(c3c4cc(F)ccc4n(S(=O)(=O)c4ccccc4)c13)C(=O)N(C)C2	x	x	x	-0.2	-6.5	x
CC1CCN(C2=C(NS(=O)(=O)c3ccccc3)C(=O)c3ccccc3C2=O)CC1	-25.6	-32.3	61.7	-4.2	-1.1	-23.7
CC(C)NC(=O)C1CCCN(S(=O)(=O)c2cccs2)C1 (stereo unspecified)	-2.3	-12.7	22.8	4.7	6.3	2.4
COc1cc(/C=N/NC(=O)NC23CC4CC(CC(C4)C2)C3)ccc1OCC(N)=O	1.9	-21.9	-0.5	27.9	58.1*	-11.2
COc1ccc(NC2CCCN(C(=O)c3ccc4[nH]c(C)c(C)c4c3)C2)cc1OC (stereo unspecified)	-20.1	-10.5	20.9	0.5	-5.4	3.2
O=C(NCC1CCCN1S(=O)(=O)c1ccccc1)c1cccc(Cl)c1 (stereo unspecified)	-4.0	-7.1	60.5*	1.8	-8.5	x
Cn1ncc2c(O/N=C(\N)c3ccc(C(F)(F)F)cc3)ncnc21	-15.7	-24.5	48.3*	1.7	-8.6	2.4
SMILES	CHO parental Ca	OX1R antag-1	OX1R antag-2	TAAR1 agonist	TAAR1 antagonist	GPR7 antagonist
COCCNC(=O)C1(C)CCCN(C(=O)c2ccccc2OC)C1 (stereo unspecified)	x	x	x	-0.1	-8.9	x
CC(=O)OCCN(C)c1cc(SC(C)C)c2nonc2c1[N+](=O)[O-]	-0.6	-20.8	26.6	0.8	20.0	-9.3
Nc1nc(Sc2ccc([N+](=O)[O-])cc2[N+](=O)[O-])n[nH]1	-5.2	-4.1	41.7*	3.4	-19.9	-6.3
COc1cc(/C=C2/SC(=S)N(CC3CCCO3)C2=O)ccc1O (stereo unspecified)	23.7	18.5	10.6	41.7*	42.2	6.2
COc1ccc(CC(=O)O/N=C(\N)Cc2cccc3ccccc23)cc1	-12.1	-6.8	15.6	29.1	11.5	-12.6
Cc1cc(F)ccc1-c1cc(C(=O)NCc2ccccc2)[nH]n1	x	x	x	2.1	0.1	x
COc1ccc(CCNC(=O)CN(c2cc(C)cc(C)c2)S(=O)(=O)c2c(C)noc2C)cc1OC	-17.4	-15.3	24.6	-1.3	-20.1	-5.8
COc1ccccc1CNC(=O)COC(=O)/C=C/c1cccs1	-5.6	-8.2	11.2	1.1	-5.7	19.0*
Cc1[nH]n(-c2ccccc2)c(=O)c1/C=N/N1C(=O)c2cccc3cccc(c23)C1=O	-4.9	5.1	74.1*	24.9	10.9	2.8
O=C1NC(=S)N/C1=C\c1cccc([N+](=O)[O-])c1	4.0	10.7	29.0	-1.9	-21.0	2.5
CCN1C(=O)/C(=C/C=C2/SCCN2C)SC1=S	-6.8	-3.8	27.5	38.9*	6.5	0.7
N#Cc1c(-c2ccco2)cc(-c2ccccn2)nc1N	-15.3	4.1	73.5*	1.9	10.0	1.2
C#CCN1C=C(C(=O)OCC)C(C)N(Cc2ccccc2I)S1(=O)=O (stereo unspecified)	-20.7	-6.1	20.1	4.2	13.1	x
CC(Cl)=CCn1c(NCCc2ccccc2)nc2c1c(=O)n(C)c(=O)n2C	x	x	x	7.4	2.1	x
COc1ccc(C(=O)NNC(=S)NC(=O)c2ccc(F)cc2)cc1Br	29.2	47.8*	4.2	51.3*	6.5	x
CC(C)(C)c1ccc(CC(=O)N2CCC2(C)C(=O)Nc2cnc3ccccc3c2)cc1 (stereo unspecified)	x	x	x	2.2	52.6*	x
CN(C[C@H](Cc1ccccc1)N(C[C@@H](Cc1cccc2ccccc12)N(CCc1ccccc1)N=O)N=O)N=O	-16.9	-10.1	37.4	40.7*	7.4	-13.5
CCOC(=O)c1nnn(-c2nonc2N)c1CN1CCc2ccccc2C1	-10.2	-12.7	14.8	40.1*	7.0	-3.4
CCOC(=O)c1ccc(-n2cnc(-c3ccc([N+](=O)[O-])cc3)c2)cc1	x	x	x	9.4	-0.9	x
CCn1c(=NC(=O)CS(=O)(=O)c2ccccc2)sc2cccc(OC)c21	5.0	19.5	33.1*	2.7	7.1	x
Cc1ccc(S(=O)(=O)N2[C@@H](c3ccc(C(C)(C)C)cc3)C(C(=O)O)=CC[C@H]2c2ccc(Cl)cc2)cc1	41.4*	12.2	4.8	0.4	24.6	x
COC(=O)CSc1nc(-c2cccs2)ccc1C#N	-20.8	16.8	68.3*	12.8	5.7	-4.9
CC(C)[C@H](NC(=O)c1ccccc1Cl)C(=O)OCC(=O)NCc1ccc2c(c1)OCO2	-21.1	-22.1	-0.6	5.1	-9.7	x
